From ChEMBL document CHEMBL4138271, “Crystal Structures and Human Leukemia Cell Apoptosis Inducible Activities of Parthenolide Analogues Isolated from Piptocoma rufescens” (J Nat Prod, 2018)
pIC50: −log10 of the molar value. The source made the active and inactive calls. The calls are words filed in the database; no cut-off is given here.

Experiments:
EOL1 [1] = experiment: Induction of apoptosis in human EOL-1 cells assessed as live cells at 1.3 uM after 24 hrs by Annexin-V FITC/7-AAD staining based flow cytometric method (reference value: 97.5%); type: functional
MOLM-13 [2] = experiment: Induction of apoptosis in human MOLM13 cells assessed as live cells at 1.3 uM after 24 hrs by Annexin-V FITC/7-AAD staining based flow cytometric method (reference value: 86.8%); type: functional
EOL1 [3] = experiment: Induction of apoptosis in human EOL-1 cells assessed as caspase-3 activation at 10 uM after 72 hrs by immunoblotting analysis; type: functional, cell-based
Summary of the method: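 EOL-1 cells (RPMI 1640, 10% FBS, 37 °C, 5% CO2) exposed 72 h; compounds at 10 μM, PKC412 at 10 nM. Harvested, PBS-washed, lysed in hypertonic NP-40 buffer with protease/phosphatase inhibitors; SDS-PAGE, PVDF transfer, rabbit monoclonal cleaved caspase-3 (Asp175) antibody 12 h, secondary 1 h, chemiluminescent detection; β-actin loading control. Representative blots of three independent experiments.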

MOLM-13 [4] = experiment: Cytotoxicity against human MOLM13 cells after 72 hrs by MTS assay; type: functional, cell-based; conditions: MOLM-13, 72 h
EOL1 [5] = experiment: Induction of apoptosis in human EOL-1 cells assessed as necrotic cells at 2.5 uM after 24 hrs by Annexin-V FITC/7-AAD staining based flow cytometric method (reference value: 0.032%); type: functional
EOL1 [6] = experiment: Induction of apoptosis in human EOL-1 cells assessed as early apoptotic cells at 1.3 uM after 24 hrs by Annexin-V FITC/7-AAD staining based flow cytometric method (reference value: 1.94%); type: functional
MOLM-13 [7] = experiment: Induction of apoptosis in human MOLM13 cells assessed as late apoptotic cells at 5 uM after 24 hrs by Annexin-V FITC/7-AAD staining based flow cytometric method (reference value: 1.43%); type: functional
MOLM-13 [8] = experiment: Induction of apoptosis in human MOLM13 cells assessed as early apoptotic cells at 5 uM after 24 hrs by Annexin-V FITC/7-AAD staining based flow cytometric method (reference value: 11.8%); type: functional
MOLM-13 [9] = experiment: Induction of apoptosis in human MOLM13 cells assessed as late apoptotic cells at 2.5 uM after 24 hrs by Annexin-V FITC/7-AAD staining based flow cytometric method (reference value: 1.43%); type: functional
MOLM-13 [10] = experiment: Induction of apoptosis in human MOLM13 cells assessed as necrotic cells at 1.3 uM after 24 hrs by Annexin-V FITC/7-AAD staining based flow cytometric method (reference value: 0%); type: functional
EOL1 [11] = experiment: Induction of apoptosis in human EOL-1 cells assessed as necrotic cells at 5 uM after 24 hrs by Annexin-V FITC/7-AAD staining based flow cytometric method (reference value: 0.032%); type: functional
HT-29 = experiment: Cytotoxicity against human HT-29 cells after 72 hrs by MTS assay; type: functional, cell-based; conditions: HT-29, 72 h
EOL1 [12] = experiment: Synergistic antileukemic activity against human EOL-1 cells assessed as concentration required for <= 75% cell survival after 72 hrs in presence of midostaurin by CellTiter 96 AQueous One solution cell proliferation assay; type: functional
MOLM-13 [13] = experiment: Induction of apoptosis in human MOLM13 cells assessed as necrotic cells at 5 uM after 24 hrs by Annexin-V FITC/7-AAD staining based flow cytometric method (reference value: 0%); type: functional
EOL1 [14] = experiment: Induction of apoptosis in human EOL-1 cells assessed as early apoptotic cells at 5 uM after 24 hrs by Annexin-V FITC/7-AAD staining based flow cytometric method (reference value: 1.94%); type: functional
[15] = target: Transcription factor p65 (Homo sapiens) (UniProt Q04206); experiment: Inhibition of NFkappaB p65 in human MOLM13 cells at 10 uM after 72 hrs by immunoblotting method; type: cell-based
Transcription factor p65 (Homo sapiens), sequence (Q04206 whole entry): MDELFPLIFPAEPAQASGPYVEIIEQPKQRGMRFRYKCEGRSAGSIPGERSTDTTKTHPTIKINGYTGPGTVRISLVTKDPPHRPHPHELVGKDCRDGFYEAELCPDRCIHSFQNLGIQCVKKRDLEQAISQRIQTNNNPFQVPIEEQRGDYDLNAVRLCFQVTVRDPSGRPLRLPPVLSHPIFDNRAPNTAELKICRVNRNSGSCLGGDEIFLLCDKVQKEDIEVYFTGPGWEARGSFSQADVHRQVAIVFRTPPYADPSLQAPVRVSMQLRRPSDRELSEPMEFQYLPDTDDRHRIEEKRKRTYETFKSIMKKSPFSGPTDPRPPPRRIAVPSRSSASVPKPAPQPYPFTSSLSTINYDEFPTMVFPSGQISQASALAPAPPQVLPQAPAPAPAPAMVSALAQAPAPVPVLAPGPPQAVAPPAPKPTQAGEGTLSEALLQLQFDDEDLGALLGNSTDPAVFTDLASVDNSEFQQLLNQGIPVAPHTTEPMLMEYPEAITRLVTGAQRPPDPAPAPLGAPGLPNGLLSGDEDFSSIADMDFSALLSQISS
Summary of the method: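 MOLM-13 or EOL-1 cells treated 72 h at 10 μM. Cells washed in ice-cold PBS and lysed in hypertonic NP-40 buffer (10 mM HEPES pH 7.5, 0.5 M NaCl) with protease/phosphatase inhibitors. Protein measured by BCA; SDS-PAGE onto PVDF. Probed 12 h with rabbit monoclonal NF-κB-p65 antibody, goat β-actin as loading control, then chemiluminescence. Blots representative of three independent experiments.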

EOL1 [16] = experiment: Induction of apoptosis in human EOL-1 cells assessed as live cells at 2.5 uM after 24 hrs by Annexin-V FITC/7-AAD staining based flow cytometric method (reference value: 97.5%); type: functional
MOLM-13 [17] = experiment: Synergistic antileukemic activity against human MOLM13 cells assessed as concentration required for <= 75% cell survival after 72 hrs in presence of midostaurin by CellTiter 96 AQueous One solution cell proliferation assay; type: functional
MOLM-13 [18] = experiment: Induction of apoptosis in human MOLM13 cells assessed as late apoptotic cells at 1.3 uM after 24 hrs by Annexin-V FITC/7-AAD staining based flow cytometric method (reference value: 1.43%); type: functional
MOLM-13 [19] = experiment: Induction of apoptosis in human MOLM13 cells assessed as early apoptotic cells at 2.5 uM after 24 hrs by Annexin-V FITC/7-AAD staining based flow cytometric method (reference value: 11.8%); type: functional
EOL1 [20] = experiment: Induction of apoptosis in human EOL-1 cells assessed as necrotic cells at 1.3 uM after 24 hrs by Annexin-V FITC/7-AAD staining based flow cytometric method (reference value: 0.032%); type: functional
MOLM-13 [21] = experiment: Induction of apoptosis in human MOLM13 cells assessed as necrotic cells at 2.5 uM after 24 hrs by Annexin-V FITC/7-AAD staining based flow cytometric method (reference value: 0%); type: functional
EOL1 [22] = experiment: Induction of apoptosis in human EOL-1 cells assessed as late apoptotic cells at 2.5 uM after 24 hrs by Annexin-V FITC/7-AAD staining based flow cytometric method (reference value: 0.535%); type: functional
EOL1 [23] = experiment: Induction of apoptosis in human EOL-1 cells assessed as late apoptotic cells at 5 uM after 24 hrs by Annexin-V FITC/7-AAD staining based flow cytometric method (reference value: 0.535%); type: functional
MOLM-13 [24] = experiment: Induction of apoptosis in human MOLM13 cells assessed as live cells at 2.5 uM after 24 hrs by Annexin-V FITC/7-AAD staining based flow cytometric method (reference value: 86.8%); type: functional
EOL1 [25] = experiment: Induction of apoptosis in human EOL-1 cells assessed as late apoptotic cells at 1.3 uM after 24 hrs by Annexin-V FITC/7-AAD staining based flow cytometric method (reference value: 0.535%); type: functional
MOLM-13 [26] = experiment: Induction of apoptosis in human MOLM13 cells assessed as caspase-3 activation at 10 uM after 72 hrs by immunoblotting analysis; type: functional, cell-based
Summary of the method: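 MOLM-13 cells treated 72 h with test compounds at 10 μM or PKC412 at 10 nM. Cells washed in ice-cold PBS, lysed at 10^8 cells/mL in NP-40 hypertonic buffer (pH 7.5) with protease/phosphatase inhibitors, then run on SDS-PAGE and PVDF. Blots probed 12 h with rabbit monoclonal cleaved caspase-3 (Asp175), β-actin as loading control. Representative of three independent experiments.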

MOLM-13 [27] = experiment: Induction of apoptosis in human MOLM13 cells assessed as live cells at 5 uM after 24 hrs by Annexin-V FITC/7-AAD staining based flow cytometric method (reference value: 86.8%); type: functional
MOLM-13 [28] = experiment: Induction of apoptosis in human MOLM13 cells assessed as early apoptotic cells at 1.3 uM after 24 hrs by Annexin-V FITC/7-AAD staining based flow cytometric method (reference value: 11.8%); type: functional
EOL1 [29] = experiment: Induction of apoptosis in human EOL-1 cells assessed as early apoptotic cells at 2.5 uM after 24 hrs by Annexin-V FITC/7-AAD staining based flow cytometric method (reference value: 1.94%); type: functional
EOL1 [30] = experiment: Cytotoxicity against human EOL-1 cells after 72 hrs by MTS assay; type: functional, cell-based; conditions: EOL1, 72 h
EOL1 [31] = experiment: Induction of apoptosis in human EOL-1 cells assessed as live cells at 5 uM after 24 hrs by Annexin-V FITC/7-AAD staining based flow cytometric method (reference value: 97.5%); type: functional

inhibition [15]: Active
SMILES: C=C1C(=O)O[C@@H]2C[C@@H](C)/C=C\C(=O)[C@](C)(OC(C)=O)C[C@H](OC(=O)/C(C)=C\C)[C@@H]12
Activity (EOL1 [1]): 96.7%
Activity (MOLM-13 [2]): 90.8%
Activity (EOL1 [3]): Active
pIC50 (MOLM-13 [4]): 5.37
Activity (EOL1 [5]): 2.72%
Activity (EOL1 [6]): 1.87%
Activity (MOLM-13 [7]): 73.6%
Activity (MOLM-13 [8]): 0.349%
Activity (MOLM-13 [9]): 2.77%
Activity (MOLM-13 [10]): 0.147%
Activity (EOL1 [11]): 4.73%
pIC50 (HT-29): 5.92
Activity (EOL1 [12]): 2.5 µM
Activity (MOLM-13 [13]): 25.5%
Activity (EOL1 [14]): 0.031%
Activity (EOL1 [16]): 63.8%
Activity (MOLM-13 [17]): 1.9 µM
Activity (MOLM-13 [18]): 1.28%
Activity (MOLM-13 [19]): 10.5%
Activity (EOL1 [20]): 0.053%
Activity (MOLM-13 [21]): 0.276%
Activity (EOL1 [22]): 32.1%
Activity (EOL1 [23]): 92.9%
Activity (MOLM-13 [24]): 86.5%
Activity (EOL1 [25]): 1.36%
Activity (MOLM-13 [26]): Active
Activity (MOLM-13 [27]): 0.583%
Activity (MOLM-13 [28]): 7.82%
Activity (EOL1 [29]): 1.33%
pIC50 (EOL1 [30]): 5.37
Activity (EOL1 [31]): 2.79%
